NF-kB expr up: raises NF-kB expression in human neuronal cells; NF-kB reporter expression; stronger effect = higher value; fold change at 12.5 µM; 190,000 tested, 1.6% active; AID 1239; in the data active = fold change above about 3.3
STAT3 inh: inhibitors of IL-6 induced STAT3 signaling. AID 862. U3A cells, IL-6 STAT3-luciferase reporter, luminescence; host cell line lacks STAT1. inhibition, % at 5.5 µM. 190,000 tested, 0.89% active;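 active = inhibition above the mean inhibition across all screened compounds plus 3 SD, cut at about 44% in these data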;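 note: 0% = DMSO only wells and 100% = 100 µM nifuroxazide control wells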
APP 5'UTR act: activates APP 5'UTR luciferase reporter | AID 1276 | SH-SY5Y APP 5'UTR luciferase reporter, luminescence; zero percent = DMSO vehicle wells | activation, % at 2 µM | 190,000 tested, 1% active;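 active = activation above a set limit, based on mean plus 3 SD of controls, cut at about 140% in these data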
STAT3 activator: activators of IL-6 induced STAT3 signaling; 190,000 tested, 0.91% active; U3A cells, IL-6 STAT3-luciferase reporter, luminescence; 100% = signal with IL-6 EC80 alone; activation (% of control), % at 5.6 µM;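 active = activation above the screen-wide mean of compound activation plus 3 SD, cut at about 130% in these data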;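 note: 0% = background luminescence of wells with medium and substrate only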
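Material: STAT3-luciferase reporter U3A cells. Controls: IL-6-treated wells, 100% activation. Read-out: % activation versus median of IL-6-stimulated wells. Probe or stimulus: IL-6 stimulus at 33 ng/mL final. Timing: compound 1 h, then IL-6 6 h at 37 °C. Signal: reporter luminescence signal.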
STAT1 act: STAT1 signaling activation. activation (% of control), % at 5.5 µM. NIH 3T3 STAT1-luciferase reporter, IFN-gamma, luminescence; 100% = IFN-gamma alone, no compound. 200,000 tested, 2.6% active. AID 932;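 active = activation above the screen-wide mean activation plus 3 SD, cut at about 130% in these data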;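 note: raw ratio to IFN-gamma control signal so 100% means no change and 0% no light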
STAT1 blocker: STAT1 signaling inhibition; inhibition, % at 5.5 µM; NIH 3T3 STAT1-luciferase reporter, IFN-gamma, luminescence; AID 920; 200,000 tested, 0.35% active;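 active = inhibition above a set limit, the mean inhibition across all tested compounds plus 3 SD, cut at about 34% in these data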;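 note: 0% = IFN-gamma with DMSO and 100% = IFN-gamma with 300 µM nifuroxazide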
An asterisk follows results filed as active; · = no result shown. The list is not random: actives were taken first. Their share in the collection is about 5.1%.

SMILES | NF-kB expr up | STAT3 inh | APP 5'UTR act | STAT3 activator | STAT1 act | STAT1 blocker
CC(C)Oc1ccc(Cc2cnc(=S)[nH]c2N)cc1 | 1.23 | 3.1 | -4.0 | 100.7 | 99.9 | -0.3
Cc1ccc(C(=O)CCNc2ccc(F)c(Cl)c2)o1 | 5.36* | 20.3 | 31.3 | 86.6 | 106.8 | -5.8
Cc1cccn2cc(-c3cc4ccccc4oc3=O)nc12 | 3.85* | 36.7 | 84.5 | 73.3 | 137.4* | -42.7
CCCCOc1ccc(CSCCN=C(N)N)cc1 | 0.87 | 24.5 | 40.8 | 80.9 | 83.5 | 16.2
CC(C)CC(=O)NC(=S)Nc1sc2c(c1C(N)=O)CCC2 | 1.47 | -0.9 | 55.0 | 104.9 | 143.7* | -51.4
Cc1cccc2nc(CSc3ncccc3C(=O)O)cn12 | 0.87 | 3.6 | 12.4 | 96.9 | 98.3 | 1.9
O=[N+]([O-])c1cc(Br)c(OCc2nnc(-c3ccccc3)o2)c(Br)c1 | 1.04 | 3.8 | 20.1 | 103.3 | 103.0 | -3.6
CSc1ccc(/C=C/C(=O)c2ccc(NC(=O)C(C)C)cc2)cc1 | 1.1 | 13.7 | 7.3 | 93.7 | 99.7 | 0.3
O=C(CSc1nnc2c(n1)[nH]c1ccc(S(=O)(=O)N3CCOCC3)cc12)Nc1ccc(F)c(F)c1 | 1.28 | -7.2 | 11.8 | 106.4 | 109.9 | -9.8
COc1ccc(C(=O)/C=C/Nc2ccc(C)cn2)cc1OC | 5.22* | 10.5 | 145.2* | 95.2 | 142.7* | -46.3
CCOC(=O)CSc1nc2cc(C)cc(C)c2cc1C#N | 1.85 | 15.8 | 94.1 | 87.1 | 119.5 | -21.5
Cc1ccc(NC(=O)n2ccc(-c3ccc(-n4ccnc4)cc3)n2)cc1 | 2.31 | -7.3 | 96.5 | 109.1 | 135.3* | -39.5
Cc1cccc(C(=O)O/N=C(\N)c2cccc([N+](=O)[O-])c2)c1 | 2.91 | 3.0 | 95.1 | 107.3 | 129.6* | -32.9
Nc1ccc(OCc2ccccc2)cc1 | 1.72 | 2.8 | 14.9 | 105.0 | 115.8 | -17.4
Cc1ccc(NC(=O)c2onc(C)c2Cl)cc1 | 3.15 | -24.4 | 95.8 | 128.6 | 126.2 | -28.9
COc1cc(C2Nc3ccccc3C(=O)N2c2ccccc2OC)ccc1O (stereo unspecified) | 0.97 | 4.1 | 20.4 | 98.9 | 104.7 | -5.2
O=C1OC(c2ccc(Br)cc2)=N/C1=C\N1CCCCC1 | 1.98 | 7.2 | 6.3 | 98.8 | 137.6* | -41.1
O=C(CCl)Nc1cccc(-c2cnc3ccccc3n2)c1 | 0.73 | 38.5 | · | 71.7 | 76.2 | 25.8
Cc1ccsc1/C=C1\CCC(C2CCCC2)C1=O (stereo unspecified) | 5.91* | 23.5 | 201.6* | 81.9 | 139.9* | -45.1
CCOC(=O)C1(Cc2cccc(Cl)c2)CCCN(CCO)C1 (stereo unspecified) | 0.86 | -6.8 | 9.8 | 111.3 | 103.2 | -3.5
Cc1ccc(S(=O)(=O)NCC(=O)N(CC(=O)NCC2CCCO2)Cc2ccco2)cc1 (stereo unspecified) | 1.1 | 14.1 | -0.8 | 94.8 | 101.7 | -1.6
O=C(N/N=C/c1ccc(O)cc1O)/C(=C/c1ccccc1)CCO | 1.61 | 13.0 | -23.6 | 86.1 | 100.8 | -0.9
CCOC(=O)c1sc(=NC(=O)c2ccccc2)n(C)c1C | 6.71* | -28.0 | 180.5* | 131.9 | 137.8* | -41.0
CC(C)=CC(=O)Nc1ccc2c(c1)OCO2 | 4.53* | 13.8 | 126.1 | 90.8 | 111.1 | -12.0
N/C(=N\OC(=O)c1ccc2c(c1)OCO2)c1ccc([N+](=O)[O-])cc1 | 1.71 | 2.6 | 49.1 | 100.9 | 129.2* | -34.0
SMILES | NF-kB expr up | STAT3 inh | APP 5'UTR act | STAT3 activator | STAT1 act | STAT1 blocker
Cc1ccc(NC(=O)Cn2nc(C)c3ccccc3c2=O)cc1F | 0.97 | -2.3 | -6.2 | 105.5 | 108.3 | -7.4
CC(=C/c1ccco1)/C=N/NC(=O)CSc1nnc(SCc2ccc(C)cc2)s1 | 1.09 | -1.3 | -28.8 | 99.9 | 108.4 | -9.2
Cc1nnsc1NC(=O)OCc1ccc(Cl)cc1Cl | 0.96 | 26.6 | 10.2 | 86.4 | 96.9 | 3.4
Cc1ccc(C)c(SCC(=O)Nc2cccnc2Cl)c1 | 1.03 | 20.2 | 9.8 | 86.7 | 92.9 | 9.2
c1ccc(OCCn2cnc3ccccc32)cc1 | 1.27 | 11.8 | 11.1 | 92.5 | 106.1 | -6.6
Cn1c(-c2ccc3ccccc3n2)nc2cnccc21 | 2.05 | -1.5 | 108.8 | 110.2 | 133.0* | -36.2
CCn1cc(/C=N/NC(=O)COc2cccc3cccnc23)c2ccccc21 | 0.73 | -9.0 | 19.8 | 105.4 | 97.8 | 2.5
CN1C(=O)C(N=Nc2ccccc2C(=O)O)N(C)C1=S (stereo unspecified) | 1.16 | 22.1 | -14.6 | 84.8 | 98.3 | 1.4
O=C(N/N=C/c1c(Cl)cccc1Cl)c1cccc(F)c1 | 0.97 | 12.7 | 12.6 | 97.8 | 113.1 | -14.5
CC(=Nc1cccc(C)c1)c1sc2ccccc2c1O | 6.01* | -38.8 | 137.3* | 137.9* | 169.8* | -76.3
CCCCNC(=S)Nc1cccc(C(C)=O)c1 | 1.72 | -2.1 | -1.9 | 100.4 | 96.0 | 4.4
Cc1cc(=O)[nH]c(S/C=C/c2ccccc2)n1 | 4.14* | 11.1 | 10.0 | 92.5 | 94.4 | 6.1
CC(=O)c1cnc2cc(-c3ccc(C)cc3)nn2c1C | 6.59* | 2.5 | 59.9 | 100.5 | 137.2* | -40.6
N/C(=N\OC(=O)Cc1ccc(Cl)cc1)c1ccncc1 | 1.17 | 10.8 | -3.1 | 95.3 | 96.6 | 2.2
O=C(N/N=C/c1ccccn1)c1ccco1 | 2.53 | 2.0 | -0.8 | 104.7 | 105.9 | -6.6
Cc1occc1C(=O)Nc1ccccc1NC(=O)c1ccoc1C | · | 1.5 | 5.1 | 101.9 | 92.0 | 8.6
O=C(CC(NC(=O)c1ccccc1)c1ccccc1)Nc1cccc2ccccc12 (stereo unspecified) | 0.97 | -7.6 | 0.0 | 106.8 | 99.4 | 0.7
C(=N\NC1=Nc2cccc3cccc1c23)/c1cccnc1 | 1.03 | -27.4 | 73.8 | 131.4 | 150.1* | -54.2
O=C(N/N=C/c1c[nH]c2ccccc12)c1ccn(Cc2ccc(Cl)cc2)n1 | 0.6 | -43.2 | 0.4 | 134.7* | 93.5 | 7.1
CCOc1c2ccc(C(=O)NCCc3cccs3)cc2nn1CC | 3.04 | 3.2 | 81.0 | 103.5 | 143.9* | -48.6
CCN(CC)Cc1c(NC(=O)c2ccccc2)sc(C)c1C | 1.15 | -23.9 | -0.6 | 123.0 | 134.2* | -38.2
COc1cc2c(cc1NC(=O)C(C)NCc1ccccc1)oc1ccccc12 (stereo unspecified) | 0.68 | -8.9 | 27.4 | 107.2 | 91.7 | 9.2
S=c1[nH]nc(-c2ccc(Cl)cc2)n1CCCN1CCOCC1 | 1 | 2.4 | -0.1 | 99.7 | 98.7 | -0.1
COc1ccc(-c2cn3cc(Br)cnc3n2)cc1 | 2.17 | 15.6 | 100.4 | 90.2 | 134.6* | -39.7
N/C(=N\OC(=O)c1ccccc1)c1ccncc1 | 1.14 | 9.3 | 38.4 | 97.8 | 114.9 | -17.6
CCOC(=O)c1sc(NC(=O)c2ccc(Cl)s2)cc1C | 2.15 | 7.8 | 75.7 | 100.7 | 132.1* | -35.5
